Key:
[1] = molecular target: Norepinephrine transporter (Homo sapiens, UniProt P23975); assay: radioligand binding displacement
Outline: (§1)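 Off-target screen by radioligand binding displacement, run per published methods with reference standards in each assay. […] Recombinant human targets were expressed in CHO-K1 cells (A3, dopamine transporter), Sf9 insect cells (α2A), CHO cells (DOP) and MDCK cells (norepinephrine transporter). IC50, where determined, came from non-linear least-squares regression.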

Adenosine A3 = molecular target: T1, Adenosine A3 (Homo sapiens, UniProt P0DMS8); assay: radioligand binding displacement; conditions: read-out: % inhibition at 10 μM
T1 sequence (P0DMS8 1-318): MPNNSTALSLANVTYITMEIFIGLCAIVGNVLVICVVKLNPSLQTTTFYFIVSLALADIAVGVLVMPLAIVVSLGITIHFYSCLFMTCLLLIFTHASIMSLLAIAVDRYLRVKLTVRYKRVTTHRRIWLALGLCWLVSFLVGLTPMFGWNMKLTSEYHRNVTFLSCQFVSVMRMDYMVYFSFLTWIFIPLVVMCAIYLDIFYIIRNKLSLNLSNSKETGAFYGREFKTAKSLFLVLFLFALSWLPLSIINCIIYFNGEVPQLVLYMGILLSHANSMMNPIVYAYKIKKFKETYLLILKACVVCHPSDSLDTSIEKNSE
Outline: as §1

hmGluR2/hCaR* = assay: fluorescence-based functional assay, HEK […] cells; assay type: cell-based, Homo sapiens; conditions: read-out: Effect; positive allosteric modulator; with 0.02 μM DCG-IV as agonist

Chain of Norepinephrine transporter (P23975 whole entry): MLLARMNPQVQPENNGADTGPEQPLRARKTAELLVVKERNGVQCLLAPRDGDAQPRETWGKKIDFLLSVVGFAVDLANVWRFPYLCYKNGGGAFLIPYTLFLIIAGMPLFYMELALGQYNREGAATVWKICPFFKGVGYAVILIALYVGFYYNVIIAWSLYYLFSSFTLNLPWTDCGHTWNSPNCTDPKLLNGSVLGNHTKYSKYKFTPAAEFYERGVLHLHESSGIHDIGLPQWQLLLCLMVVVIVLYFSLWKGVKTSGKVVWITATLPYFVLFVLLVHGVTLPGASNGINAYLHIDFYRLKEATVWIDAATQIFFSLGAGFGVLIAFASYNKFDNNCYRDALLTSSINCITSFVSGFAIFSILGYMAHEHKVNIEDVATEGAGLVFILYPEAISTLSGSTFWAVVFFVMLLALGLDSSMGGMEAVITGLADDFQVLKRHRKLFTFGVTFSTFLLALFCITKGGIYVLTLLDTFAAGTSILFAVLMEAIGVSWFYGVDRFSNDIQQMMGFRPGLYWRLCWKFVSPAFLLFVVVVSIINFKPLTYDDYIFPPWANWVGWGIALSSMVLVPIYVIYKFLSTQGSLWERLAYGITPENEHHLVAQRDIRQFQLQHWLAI

`Cc1cc(-c2nc(CN3CCNCC3)no2)cc2c1C(=O)N(Cc1ccc(OC(F)(F)F)cc1)C2` [AZD8529, 7-methyl-5-(3-piperazin-1-ylmethyl-[1,2,4]oxadiazol-5-yl)-2-(4-trifluoromethoxybenzyl)-2,3-dihydroisoindol-1-one] was tested, and the IC50 [1] was 4730 nM, the inhibition at 10 µM (Adenosine A3) was 51% and the EC50 (hmGluR2/hCaR*) was 285 ± 20 nM.

Reference: article PMC4529372 (Biological psychiatry, 2015)
